According to publication PMC6360136 (Investigational new drugs, 2018):

How the values were obtained:
[1] = system: VEGF-A secretion in PANC-1 and EC46 cells; assay: VEGF-A AlphaLISA; assay type: cell-based, human; conditions: 12 h
[2] = system: orthotopic pancreatic PDX tumor; assay: Ki-67 staining of PDX tumors; assay type: in vivo, NSG mice; conditions: PDX tumors at euthanasia, 0.25 mg/kg i.p. every other day, vs vehicle
In short: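 Orthotopic PDX mice received test compound 0.25 mg/kg i.p. or DMSO every other day. At endpoint, tumours were formalin-fixed and paraffin-embedded, and 5 micron sections were cut. Sections were stained for Ki-67 (proliferation) or by TUNEL (apoptosis). Ki-67 was scored as the average number of positive cells per high-power field by image analysis.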

In the case of `CC[C@H](C)[C@@H]1C(=O)N2CCC[C@@H]2C(=O)O[C@H](C(C)(C)C)C[C@@H](C)C[C@@H](O)C(C)(C)C2=N[C@H](CCC(=O)N[C@@H](Cc3ccc(OC)cc3)C(=O)N(C)[C@@H](C)C(=O)N1C)CS2` [Apra S10, apratoxin S10], the “effect on VEGF-A secretion” value [1] is reported as “inhibited the secretion of VEGF-A at low nanomolar to subnanomolar concentrations” and the “decrease in the number of cells undergoing proliferation (Ki-67)” value [2] is reported as greater than 50%.
